Assay results reported in ChEMBL document CHEMBL4340542, “Design, synthesis and biological evaluation of 4-aniline-thieno[2,3-d]pyrimidine derivatives as MNK1 inhibitors against renal cell carcinoma and nasopharyngeal carcinoma” (Bioorg Med Chem, 2019).
Activity calls are given as the source filed them. The calls are words filed in the database; no cut-off is given here.

How the values were obtained:
[1] = molecular target: MAP kinase-interacting serine/threonine-protein kinase 1 (Homo sapiens, UniProt Q9BUB5); assay: Inhibition of human MNK1 using CREBtide substrate by gamma-[32P]-ATP competitive inhibition assay
Outline: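 Run as the Eurofins KinaseProfiler radiometric assay, competitive with γ-[32P]-ATP. IC50 taken as the mean of independent experiments; the footnote gives two.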

CNE = assay: Cytotoxicity against human CNE1 cells assessed as decrease in cell viability incubated for 24 hrs by MTT assay; type: functional, cell-based
Outline: (§1)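 IC50 from an 8–10 point concentration gradient by MTT assay. Panel covers renal cell carcinoma and nasopharyngeal carcinoma lines. Values are mean ± SD, n = 3.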

CNE-2 = assay: Cytotoxicity against human CNE2 cells assessed as decrease in cell viability incubated for 24 hrs by MTT assay; type: functional, cell-based; outline: as §1
SUNE1 = assay: Cytotoxicity against human SUNE1 cells assessed as decrease in cell viability incubated for 24 hrs by MTT assay; type: functional, cell-based; outline: as §1
Homo sapiens = species: Homo sapiens; assay: Cytotoxicity against human HNE1 cells assessed as decrease in cell viability incubated for 24 hrs by MTT assay; type: functional, cell-based; outline: as §1
A498 = assay: Cytotoxicity against human A498 cells assessed as decrease in cell viability incubated for 24 hrs by MTT assay; type: functional, cell-based; outline: as §1
CAKI-1 = assay: Cytotoxicity against human Caki1 cells assessed as decrease in cell viability incubated for 24 hrs by MTT assay; type: functional, cell-based; outline: as §1
786-0 = assay: Cytotoxicity against human 786-O cells assessed as decrease in cell viability incubated for 24 hrs by MTT assay; type: functional, cell-based; outline: as §1

MAP kinase-interacting serine/threonine-protein kinase 1, sequence (Q9BUB5 whole entry): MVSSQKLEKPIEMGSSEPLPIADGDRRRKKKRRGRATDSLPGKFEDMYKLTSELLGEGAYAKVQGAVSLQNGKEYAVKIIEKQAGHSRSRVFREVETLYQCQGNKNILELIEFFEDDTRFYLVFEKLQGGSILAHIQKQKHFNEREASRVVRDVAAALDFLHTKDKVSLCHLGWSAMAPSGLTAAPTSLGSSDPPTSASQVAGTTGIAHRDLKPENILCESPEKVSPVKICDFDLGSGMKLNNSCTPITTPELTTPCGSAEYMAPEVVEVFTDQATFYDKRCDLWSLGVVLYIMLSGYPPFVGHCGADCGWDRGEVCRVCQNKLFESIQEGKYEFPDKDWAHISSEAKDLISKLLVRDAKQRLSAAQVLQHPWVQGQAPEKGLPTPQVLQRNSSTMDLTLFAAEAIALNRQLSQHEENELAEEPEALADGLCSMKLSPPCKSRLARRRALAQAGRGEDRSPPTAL

| Structure (SMILES) | IC50 [1] [nM] | also measured |
| --- | --- | --- |
| Cc1ccc(Nc2ncnc3sc4c(c23)CCN(S(=O)(=O)c2ccc(F)cc2F)C4)c(Br)c1 | 1680 |  |
| COc1cc(F)ccc1Nc1ncnc2sc3c(c12)CCN(S(=O)(=O)c1ccccc1[N+](=O)[O-])C3 | 1100 |  |
| Fc1ccc(Nc2ncnc3sc4c(c23)CCN(Cc2ccccc2)C4)c(F)c1 | 1100 |  |
| O=S(=O)(c1cccs1)N1CCc2c(sc3ncnc(Nc4ccc(Br)cc4)c23)C1 | 1390 |  |
| COc1cccc(Nc2ncnc3sc4c(c23)CCCC4)c1 | 1700 |  |
| COc1ccc(S(=O)(=O)N2CCc3c(sc4ncnc(Nc5cccc(C)c5)c34)C2)cc1 | 1410 |  |
| O=[N+]([O-])c1ccccc1S(=O)(=O)N1CCc2c(sc3ncnc(Nc4cccc(Cl)c4)c23)C1 | 1640 |  |
| Cc1cccc(Nc2ncnc3sc4c(c23)CCCC4)c1 | 1790 |  |
| COc1ccc(S(=O)(=O)N2CCc3c(sc4ncnc(Nc5ccc(Cl)cc5F)c34)C2)cc1 | 1150 | Activity (CNE): Active; Activity (CNE-2): Active; Activity (SUNE1): Active; Activity (Homo sapiens): Active; Activity (A498): Active; Activity (CAKI-1): Active; Activity (786-0): Active |
| Cc1ccc(Nc2ncnc3sc4c(c23)CCN(S(=O)(=O)c2cccs2)C4)c(Br)c1 | 1560 |  |
| COc1ccc(S(=O)(=O)N2CCc3c(sc4ncnc(Nc5cccc(F)c5)c34)C2)cc1 | 1390 |  |
| O=S(=O)(c1ccc(F)cc1F)N1CCc2c(sc3ncnc(Nc4ccc(Cl)cc4F)c23)C1 | 1540 |  |
| O=S(=O)(c1cccs1)N1CCc2c(sc3ncnc(Nc4ccc(F)cc4F)c23)C1 | 1460 |  |
| O=[N+]([O-])c1ccccc1S(=O)(=O)N1CCc2c(sc3ncnc(Nc4ccc(Cl)cc4)c23)C1 | 1650 |  |
| Cc1cccc(Nc2ncnc3sc4c(c23)CCN(S(=O)(=O)c2cccs2)C4)c1 | 2130 |  |
| COc1ccc(S(=O)(=O)N2CCc3c(sc4ncnc(Nc5cccc(OC)c5)c34)C2)cc1 | 2140 |  |
| Cc1cccc(Nc2ncnc3sc4c(c23)CCN(S(=O)(=O)c2ccc(F)cc2F)C4)c1 | 2400 |  |
| Cc1cccc(Nc2ncnc3sc4c(c23)CCN(S(=O)(=O)c2ccccc2[N+](=O)[O-])C4)c1 | 2060 |  |
| O=[N+]([O-])c1ccccc1S(=O)(=O)N1CCc2c(sc3ncnc(Nc4ccc(F)cc4F)c23)C1 | 1080 |  |
| O=S(=O)(c1ccc(F)cc1F)N1CCc2c(sc3ncnc(Nc4ccc(F)cc4F)c23)C1 | 1100 |  |
| COc1cc(F)ccc1Nc1ncnc2sc3c(c12)CCN(C(=O)OC(C)(C)C)C3 | 1340 |  |

| Structure (SMILES) | IC50 [1] [nM] | also measured |
| --- | --- | --- |
| COc1cc(F)ccc1Nc1ncnc2sc3c(c12)CCN(Cc1ccccc1)C3 | 1000 |  |
| COc1cc(F)ccc1Nc1ncnc2sc3c(c12)CCN(S(=O)(=O)c1cccs1)C3 | 940 |  |
| COc1ccc(S(=O)(=O)N2CCc3c(sc4ncnc(Nc5cccc(Cl)c5)c34)C2)cc1 | 1400 |  |
| O=S(=O)(c1ccc(F)cc1F)N1CCc2c(sc3ncnc(Nc4ccc(F)cc4Br)c23)C1 | 1280 |  |
| CC(C)(C)OC(=O)N1CCc2c(sc3ncnc(Nc4cccc(Cl)c4)c23)C1 | 2170 |  |
| Clc1cccc(Nc2ncnc3sc4c(c23)CCN(Cc2ccccc2)C4)c1 | 2290 |  |
| COc1cccc(Nc2ncnc3sc4c(c23)CCN(C(=O)OC(C)(C)C)C4)c1 | 1950 |  |
| Clc1ccc(Nc2ncnc3sc4c(c23)CCN(Cc2ccccc2)C4)cc1 | 1540 |  |
| Brc1ccc(Nc2ncnc3sc4c(c23)CCCC4)cc1 | 1510 |  |
| COc1ccc(S(=O)(=O)N2CCc3c(sc4ncnc(Nc5ccc(C)cc5Br)c34)C2)cc1 | 1890 |  |
| Cc1ccc(Nc2ncnc3sc4c(c23)CCN(S(=O)(=O)c2ccccc2[N+](=O)[O-])C4)c(Br)c1 | 1650 |  |
| Cc1ccc(Nc2ncnc3sc4c(c23)CCN(Cc2ccccc2)C4)c(Br)c1 | 1570 |  |
| O=S(=O)(c1cccs1)N1CCc2c(sc3ncnc(Nc4ccc(F)cc4Br)c23)C1 | 970 |  |
| O=[N+]([O-])c1ccccc1S(=O)(=O)N1CCc2c(sc3ncnc(Nc4ccc(Cl)cc4F)c23)C1 | 1260 |  |
| O=S(=O)(c1cccs1)N1CCc2c(sc3ncnc(Nc4cccc(F)c4)c23)C1 | 1500 |  |
| Cc1cccc(Nc2ncnc3sc4c(c23)CCN(C(=O)OC(C)(C)C)C4)c1 | 2500 |  |
| COc1cccc(Nc2ncnc3sc4c(c23)CCN(Cc2ccccc2)C4)c1 | 1920 |  |
| CN1CCc2c(sc3ncnc(Nc4cccc(Cl)c4)c23)C1 | 1870 |  |
| CN1CCc2c(sc3ncnc(Nc4ccc(F)cc4F)c23)C1 | 1090 |  |
| CN1CCc2c(sc3ncnc(Nc4ccc(F)cc4Br)c23)C1 | 1470 |  |
| Clc1cccc(Nc2ncnc3sc4c(c23)CCCC4)c1 | 2430 |  |

| Structure (SMILES) | IC50 [1] [nM] | also measured |
| --- | --- | --- |
| CC(C)(C)OC(=O)N1CCc2c(sc3ncnc(Nc4cccc(F)c4)c23)C1 | 2190 |  |
| CN1CCc2c(sc3ncnc(Nc4ccc(Br)cc4)c23)C1 | 1690 |  |
| O=S(=O)(c1ccc(F)cc1F)N1CCc2c(sc3ncnc(Nc4ccc(Br)cc4)c23)C1 | 1730 |  |
| Cc1ccc(Nc2ncnc3sc4c(c23)CCN(C)C4)c(Br)c1 | 1650 |  |
| Fc1cc(Cl)ccc1Nc1ncnc2sc3c(c12)CCN(Cc1ccccc1)C3 | 1310 |  |
| CN1CCc2c(sc3ncnc(Nc4cccc(F)c4)c23)C1 | 2040 |  |
| O=S(=O)(c1ccc(F)cc1F)N1CCc2c(sc3ncnc(Nc4cccc(Cl)c4)c23)C1 | 1740 |  |
| CN1CCc2c(sc3ncnc(Nc4ccc(Cl)cc4)c23)C1 | 1820 |  |
| O=S(=O)(c1cccs1)N1CCc2c(sc3ncnc(Nc4ccc(Cl)cc4)c23)C1 | 1630 |  |
| Fc1ccc(Nc2ncnc3sc4c(c23)CCN(Cc2ccccc2)C4)c(Br)c1 | 1120 |  |
| COc1cccc(Nc2ncnc3sc4c(c23)CCN(S(=O)(=O)c2cccs2)C4)c1 | 2350 |  |
| CC(C)(C)OC(=O)N1CCc2c(sc3ncnc(Nc4ccc(Cl)cc4F)c23)C1 | 2160 |  |
| O=[N+]([O-])c1ccccc1S(=O)(=O)N1CCc2c(sc3ncnc(Nc4ccc(Br)cc4)c23)C1 | 1250 |  |
| COc1cccc(Nc2ncnc3sc4c(c23)CCN(C)C4)c1 | 2290 |  |
| COc1cccc(Nc2ncnc3sc4c(c23)CCN(S(=O)(=O)c2ccc(F)cc2F)C4)c1 | 1880 |  |
| Cc1ccc(Nc2ncnc3sc4c(c23)CCN(C(=O)OC(C)(C)C)C4)c(Br)c1 | 1700 |  |
| O=S(=O)(c1ccc(F)cc1F)N1CCc2c(sc3ncnc(Nc4cccc(F)c4)c23)C1 | 2020 |  |
| CC(C)(C)OC(=O)N1CCc2c(sc3ncnc(Nc4ccc(F)cc4Br)c23)C1 | 1720 |  |
| COc1ccc(S(=O)(=O)N2CCc3c(sc4ncnc(Nc5ccc(F)cc5F)c34)C2)cc1 | 830 | Activity (CNE): Active; Activity (CNE-2): Active; Activity (SUNE1): Active; Activity (Homo sapiens): Active; Activity (A498): Active; Activity (CAKI-1): Active; Activity (786-0): Active |
| Cc1cccc(Nc2ncnc3sc4c(c23)CCN(Cc2ccccc2)C4)c1 | 2110 |  |
| O=S(=O)(c1cccs1)N1CCc2c(sc3ncnc(Nc4cccc(Cl)c4)c23)C1 | 1380 |  |

| Structure (SMILES) | IC50 [1] [nM] | also measured |
| --- | --- | --- |
| CC(C)(C)OC(=O)N1CCc2c(sc3ncnc(Nc4ccc(Cl)cc4)c23)C1 | 2240 |  |
| CC(C)(C)OC(=O)N1CCc2c(sc3ncnc(Nc4ccc(F)cc4F)c23)C1 | 1620 |  |
| Cc1cccc(Nc2ncnc3sc4c(c23)CCN(C)C4)c1 | 2220 |  |
| Fc1cccc(Nc2ncnc3sc4c(c23)CCN(Cc2ccccc2)C4)c1 | 2080 |  |
| COc1ccc(S(=O)(=O)N2CCc3c(sc4ncnc(Nc5ccc(Br)cc5)c34)C2)cc1 | 1070 | Activity (CNE): Active; Activity (CNE-2): Active; Activity (SUNE1): Active; Activity (Homo sapiens): Active; Activity (A498): Active; Activity (CAKI-1): Active; Activity (786-0): Active |
| COc1ccc(S(=O)(=O)N2CCc3c(sc4ncnc(Nc5ccc(Cl)cc5)c34)C2)cc1 | 1220 |  |
| O=S(=O)(c1ccc(F)cc1F)N1CCc2c(sc3ncnc(Nc4ccc(Cl)cc4)c23)C1 | 1500 |  |
| COc1cc(F)ccc1Nc1ncnc2sc3c(c12)CCN(C)C3 | 930 |  |
| COc1ccc(S(=O)(=O)N2CCc3c(sc4ncnc(Nc5ccc(F)cc5Br)c34)C2)cc1 | 1000 | Activity (CNE): Active; Activity (CNE-2): Active; Activity (SUNE1): Active; Activity (Homo sapiens): Active; Activity (A498): Active; Activity (CAKI-1): Active; Activity (786-0): Active |
| Brc1ccc(Nc2ncnc3sc4c(c23)CCN(Cc2ccccc2)C4)cc1 | 1690 |  |
| Clc1ccc(Nc2ncnc3sc4c(c23)CCCC4)cc1 | 1620 |  |
| CC(C)(C)OC(=O)N1CCc2c(sc3ncnc(Nc4ccc(Br)cc4)c23)C1 | 1810 |  |
| O=S(=O)(c1cccs1)N1CCc2c(sc3ncnc(Nc4ccc(Cl)cc4F)c23)C1 | 1360 |  |
| COc1cccc(Nc2ncnc3sc4c(c23)CCN(S(=O)(=O)c2ccccc2[N+](=O)[O-])C4)c1 | 2020 |  |
| Fc1cccc(Nc2ncnc3sc4c(c23)CCCC4)c1 | 2180 |  |
| CN1CCc2c(sc3ncnc(Nc4ccc(Cl)cc4F)c23)C1 | 1850 |  |
| COc1cc(F)ccc1Nc1ncnc2sc3c(c12)CCN(S(=O)(=O)c1ccc(F)cc1F)C3 | 930 |  |
| O=[N+]([O-])c1ccccc1S(=O)(=O)N1CCc2c(sc3ncnc(Nc4cccc(F)c4)c23)C1 | 1990 |  |
| O=[N+]([O-])c1ccccc1S(=O)(=O)N1CCc2c(sc3ncnc(Nc4ccc(F)cc4Br)c23)C1 | 1160 |  |
